Measurements from ChEMBL document CHEMBL1144496, “Design, synthesis, and biological evaluation of novel iso-D-2',3'-dideoxy-3'-fluorothianucleoside derivatives” (Bioorg Med Chem, 2007).
Values after ≈ are worked out from the molar mass of the structure shown. Active and inactive are the calls of the source. The calls are words filed in the database; no cut-off is given here.

Experiments:
Feline coronavirus = experiment: Antiviral activity against Feline coronavirus WSU; assay type: functional, organism-based
How it was run: (§1)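 Feline virus strain WSU screened together with influenza A strains; test concentrations went up to 100 μg/mL, with antiviral activity and cytotoxicity both assessed.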

[1] = tested on: Vesicular stomatitis virus; experiment: Antiviral activity against vesicular stomatitis virus by CPE assay; assay type: functional, organism-based
How it was run: (§2)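 Compounds were tested at concentrations up to 100 μg/mL, and antiviral activity was expressed as EC50. For the […] line, the virus was strain […]. Cell hosts named in the work were MT4 (HTLV-1-infected human T-lymphocytes), HeLa and Vero (African green monkey kidney) cells.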

Influenza A virus [2] = assay type: functional, organism-based; settings: H1N1
Human alphaherpesvirus 2 = experiment: Antiviral activity against HSV2 by CPE assay; assay type: functional, organism-based; how it was run: as §2
[3] = tested on: Feline infectious peritonitis virus; experiment: Antiviral activity against FIP WSU; assay type: functional; how it was run: as §1
[4] = tested on: Encephalomyocarditis virus; experiment: Antiviral activity against encephalomyocarditis virus by CPE assay; assay type: functional, organism-based; settings: Cardiovirus A; how it was run: as §2
HeLa = experiment: Cytotoxicity against human HeLa cells; assay type: cell-based
How it was run: (§3)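 Cytotoxicity was assessed on uninfected cells: Vero (African green monkey kidney) and HeLa (human cervical carcinoma). Compounds were tested up to 100 μg/mL, and the value was reported as CC50, the 50% cytotoxic concentration.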

Human alphaherpesvirus 1 = experiment: Antiviral activity against HSV1 by CPE assay; assay type: functional, organism-based; how it was run: as §2
Vero = experiment: Cytotoxicity against Vero cells; assay type: cell-based; settings: chlorocebus sabaeus; how it was run: as §3
[5] = tested on: Human T-cell leukemia virus type I; experiment: Cytostatic activity against HTLV1 infected human MT4 lymphocyte; assay type: functional
How it was run: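 HTLV-1-infected human T-lymphocyte MT4 cells were exposed to compound at concentrations up to 100 μg/mL. Read-out was the 50% cytostatic concentration (CS50).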

[6] = tested on: Human immunodeficiency virus 1; experiment: Antiviral activity against HIV1 3B by CPE assay; assay type: functional, organism-based; settings: Human immunodeficiency virus 1, 3B
Coxsackievirus B3 = experiment: Antiviral activity against coxsackie B virus type 3 by CPE assay; assay type: functional, organism-based; settings: Enterovirus B
Influenza A virus [7] = experiment: Antiviral activity against influenza virus type A H3N2; assay type: functional, organism-based
How it was run: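 Influenza A viruses were H1N1 strain Taiwan and H3N2 strain Johannesburg. Compounds were tested for antiviral activity and cytotoxicity at concentrations up to 100 μg/mL.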

SMILES | Activity (Feline coronavirus) | EC50 [1] [µg/mL] | Activity (Influenza A virus [2]) | EC50 (Human alphaherpesvirus 2) [µg/mL] | Activity [3] | EC50 [4] [µg/mL] | CC50 (HeLa) [µg/mL] | EC50 (Human alphaherpesvirus 1) [µg/mL] | CC50 (Vero) [µg/mL] | CS50 [5] [µg/mL] | EC50 [6] [µg/mL] | EC50 (Coxsackievirus B3) [µg/mL] | Activity (Influenza A virus [7])
Cc1cn([C@@H]2CS[C@H](CO)[C@H]2F)c(=O)[nH]c1=O | inactive | > 100 | inactive | > 100 | inactive | > 100 | > 100 | > 100 | > 100 | >100 | > 100 | > 100 | inactive
Nc1ccn([C@@H]2CS[C@H](CO)[C@H]2F)c(=O)n1 | inactive | 9.43 (≈ 38.4 µM) | inactive | > 100 | inactive | > 14.5 | 14.54 (≈ 59.3 µM) | > 100 | > 100 | >100 | > 100 | > 14.5 | inactive
Nc1ncnc2c1ncn2[C@@H]1CS[C@H](CO)[C@H]1F | inactive | > 100 | inactive | > 100 | inactive | > 100 | > 100 | > 100 | > 100 | >100 | > 100 | > 100 | inactive
O=c1ccn([C@@H]2CS[C@H](CO)[C@H]2F)c(=O)[nH]1 | inactive | > 100 | inactive | > 100 | inactive | > 100 | > 100 | > 100 | > 100 | >100 | > 100 | > 100 | inactive
NC(=O)c1ncn([C@@H]2O[C@H](CO)[C@@H](O)[C@H]2O)n1 [RIBAVIRIN] | – | 10.3 (≈ 42.3 µM) | – | – | – | 23.4 (≈ 96 µM) | > 300 | – | – | – | – | 64.1 (≈ 262 µM) | –
O=c1[nH]cnc2c1ncn2[C@H]1CC[C@@H](CO)O1 [DIDANOSINE] | – | – | – | 0.47 (≈ 1.99 µM) | – | – | – | 0.17 (≈ 0.72 µM) | > 10 | >100 | – | – | –
